The values that follow come from ChEMBL document CHEMBL1136272, “Development of a presynaptic 5-HT1A antagonist” (Bioorg Med Chem Lett, 2003).

The first assay has as its target T1, 5-hydroxytryptamine receptor 1A (Rattus norvegicus, UniProt P19327).
T1 sequence (P19327 whole entry): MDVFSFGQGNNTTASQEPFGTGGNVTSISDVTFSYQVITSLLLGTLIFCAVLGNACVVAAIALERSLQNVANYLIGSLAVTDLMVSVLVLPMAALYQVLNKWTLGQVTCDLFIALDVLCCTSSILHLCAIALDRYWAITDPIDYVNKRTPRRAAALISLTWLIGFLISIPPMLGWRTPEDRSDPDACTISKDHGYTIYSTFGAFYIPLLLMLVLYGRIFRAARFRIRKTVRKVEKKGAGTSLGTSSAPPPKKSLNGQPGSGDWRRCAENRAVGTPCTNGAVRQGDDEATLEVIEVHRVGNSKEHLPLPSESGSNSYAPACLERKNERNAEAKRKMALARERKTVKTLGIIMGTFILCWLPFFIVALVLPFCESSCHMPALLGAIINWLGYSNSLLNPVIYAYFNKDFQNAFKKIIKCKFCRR
The assay can be described thus: Inhibition of the 5-hydroxytryptamine 1A receptor in rat dorsal raphe.
Conditions: not given
Regarding `OC1(c2ccc3c(c2)OCO3)CCC(N2CCN(Cc3cccc(Br)c3)CC2)CC1` (stereo unspecified), the IC50 (in general, the point on the concentration scale where inhibition reaches its midpoint) stood at 2.8 nM.
Same read-out and setting: the result for `OC1(c2ccc3c(c2)OCO3)CCC(N2CCN(Cc3ccccc3Br)CC2)CC1` (stereo unspecified) reads 1.2 nM; that for `COc1cccc(CN2CCN(C3CCC(O)(c4ccc5c(c4)OCO5)CC3)CC2)c1F` (stereo unspecified), 19 nM; that for `COc1cccc(C2(O)CCC(N3CCN(Cc4ccccc4)CC3)CC2)c1` (stereo unspecified), 50 nM.
Same read-out and setting: the result for `OC1(c2ccc3c(c2)OCO3)CCC(N2CCN(Cc3cccc(F)c3F)CC2)CC1` (stereo unspecified) reads 17 nM; that for `OC1(c2ccc3c(c2)OCO3)CCC(N2CCN(Cc3ccccc3F)CC2)CC1` (stereo unspecified), 10 nM.
As for `OC1(c2ccc3c(c2)OCO3)CCC(N2CCN(Cc3ccccc3Cl)CC2)CC1` (stereo unspecified), half-maximal inhibition (IC50) was put at 1.9 nM.
Same read-out and setting: with `COc1ccc(C2(O)CCC(N3CCN(Cc4ccccc4)CC3)CC2)cc1OC` (stereo unspecified) the figure was 140 nM.
The same measure, in the same setting: with `OC1(c2ccc3c(c2)OCO3)CCC(N2CCN(Cc3ccc(F)c(F)c3)CC2)CC1` (stereo unspecified) the figure was 34 nM.
Same read-out and setting: the result for `OC1(c2ccc3c(c2)OCO3)CCC(N2CCN(Cc3cc(F)ccc3F)CC2)CC1` (stereo unspecified) reads 2.6 nM; that for `OC1(c2ccc3c(c2)OCO3)CCC(N2CCN(Cc3cccc(Cl)c3)CC2)CC1` (stereo unspecified), 6 nM.
For `OC1(c2ccc3c(c2)OCO3)CCC(N2CCN(Cc3ccc(F)cc3F)CC2)CC1` (stereo unspecified), the IC50 worked out at 57 nM.
Consider `OC1(c2ccc3c(c2)OCO3)CCC(N2CCN(Cc3c(F)cccc3F)CC2)CC1` (stereo unspecified), for which it took 110 nM to reach half-maximal inhibition (IC50).
On the same count and under the same terms, the result for `COc1ccccc1C1(O)CCC(N2CCN(Cc3ccccc3)CC2)CC1` (stereo unspecified) reads 60 nM; that for `COc1ccc(CN2CCN(C3CCC(O)(c4ccc5c(c4)OCO5)CC3)CC2)cc1` (stereo unspecified), 380 nM.
On the same count and under the same terms, the result for `OC1(c2ccc(F)cc2)CCC(N2CCN(Cc3ccccc3)CC2)CC1` (stereo unspecified) reads 260 nM; that for `CCOc1cccc(CN2CCN(C3CCC(O)(c4ccc5c(c4)OCO5)CC3)CC2)c1` (stereo unspecified), 6.7 nM.
As to `OC1(c2ccc3c(c2)OCO3)CCC(N2CCN(Cc3ccc(F)cc3)CC2)CC1` (stereo unspecified), the IC50 is 27 nM.
Same read-out and setting: with `OC1(c2ccc3c(c2)OCO3)CCC(N2CCN(Cc3ccccc3I)CC2)CC1` (stereo unspecified) the figure was 1.2 nM; with `OC1(c2ccc3c(c2)OCO3)CCC(N2CCN(Cc3cccc(F)c3)CC2)CC1` (stereo unspecified), 13 nM.
Still for that read-out and setting: the result for `OC1(c2ccc3c(c2)OCO3)CCC(N2CCN(Cc3cc(F)cc(F)c3)CC2)CC1` (stereo unspecified) reads 21 nM; that for `OC1(c2ccccc2)CCC(N2CCN(Cc3ccccc3)CC2)CC1` (stereo unspecified), 460 nM.
Still for that read-out and setting: with `COc1ccc(F)c(CN2CCN(C3CCC(O)(c4ccc5c(c4)OCO5)CC3)CC2)c1` (stereo unspecified) the figure was 0.75 nM; with `COc1ccc(C2(O)CCC(N3CCN(Cc4ccccc4)CC3)CC2)cc1` (stereo unspecified), 50 nM.
As to `OC1(c2ccc3c(c2)OCO3)CCC(N2CCN(Cc3ccc(Cl)cc3)CC2)CC1` (stereo unspecified), the midpoint of inhibition, the IC50, lay at 79 nM.
Still for that read-out and setting: the result for `COc1ccccc1CN1CCN(C2CCC(O)(c3ccc4c(c3)OCO4)CC2)CC1` (stereo unspecified) reads 43 nM.

Another assay deals with Rattus norvegicus. The assay can be described thus: In vivo motor activity determined in rat at 0.1 + 1 mg/kg of ip administration. The class given is functional. The conditions noted are these: route intraperitoneal. In a few lines: (§1)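 Rat social interaction paradigm with total motor activity counts recorded in the same session. All compounds were given ip, with a saline-treated control group. Combination arms gave a 0.1 mg/kg agent together with a second agent at 1 mg/kg, both ip. Social interaction time (s) and motor counts are reported as mean ± SEM, with significance tested against saline control.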
In the case of `COc1cccc(CN2CCN(C3CCC(O)(c4ccc5c(c4)OCO5)CC3)CC2)c1.OC1(c2ccc3c(c2)OCO3)CCC(N2CCN(Cc3ccccc3)CC2)CC1` (stereo unspecified), the Motor activity is given as 5100 Counts.
The same measure, in the same setting: with `COc1cccc(CN2CCN(C3CCC(O)(c4ccc5c(c4)OCO5)CC3)CC2)c1.O=C1CC2(CCCC2)CC(=O)N1CCCCN1CCN(c2ncccn2)CC1` (stereo unspecified) the figure was 4600 Counts; with `COc1cccc(CN2CCN(C3CCC(O)(c4ccc5c(c4)OCO5)CC3)CC2)c1.OC(CCCN1CCN(c2ncc(F)cn2)CC1)c1ccc(F)cc1` (stereo unspecified), 5400 Counts.

In the next assay the test system is Rattus norvegicus. Put plainly: In vivo motor activity determined in rat at 0.1 mg/kg of ip administration. In kind it is functional. To be noted: route intraperitoneal. In a few lines:
as §1
The compound `O=C1CC2(CCCC2)CC(=O)N1CCCCN1CCN(c2ncccn2)CC1` [BUSPIRONE] yielded a Motor activity of 6700 Counts.
With `OC(CCCN1CCN(c2ncc(F)cn2)CC1)c1ccc(F)cc1` (stereo unspecified) [BMY-14802], the Motor activity was determined as 6800 Counts.

The subject of another assay is Rattus norvegicus. The assay can be described thus: Social interaction time determined in vivo in rat at 0.1 + 1 mg/kg of ip administration. In kind it is functional. To be noted: route intraperitoneal. The procedure, abridged: as §1
Consider `COc1cccc(CN2CCN(C3CCC(O)(c4ccc5c(c4)OCO5)CC3)CC2)c1.OC1(c2ccc3c(c2)OCO3)CCC(N2CCN(Cc3ccccc3)CC2)CC1` (stereo unspecified), for which the Time was 53 s.
On the same count and under the same terms, with `COc1cccc(CN2CCN(C3CCC(O)(c4ccc5c(c4)OCO5)CC3)CC2)c1.O=C1CC2(CCCC2)CC(=O)N1CCCCN1CCN(c2ncccn2)CC1` (stereo unspecified) the figure was 51 s.
On the same count and under the same terms, with `COc1cccc(CN2CCN(C3CCC(O)(c4ccc5c(c4)OCO5)CC3)CC2)c1.OC(CCCN1CCN(c2ncc(F)cn2)CC1)c1ccc(F)cc1` (stereo unspecified) the figure was 49 s.

The test system of the next assay is Rattus norvegicus. The assay can be described thus: Social interaction time determined in vivo rat at 0.1 mg/kg of ip administration. The class given is functional. The conditions noted are these: route intraperitoneal. The procedure, abridged:
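Rats dosed i.p. against a saline-treated control group. Social interaction time (s) and total motor activity (counts) were recorded in the same social-interaction session and reported as mean ± SEM, with significance tested against saline control.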
`O=C1CC2(CCCC2)CC(=O)N1CCCCN1CCN(c2ncccn2)CC1` [BUSPIRONE] returned a Time of 125 s.
The same measure, in the same setting: the result for `OC(CCCN1CCN(c2ncc(F)cn2)CC1)c1ccc(F)cc1` (stereo unspecified) [BMY-14802] reads 123 s.
